The results in this text go back to ChEMBL document CHEMBL1158058, “Cardenolide glycosides from Pergularia tomentosa and their proapoptotic activity in Kaposi's sarcoma cells” (2006).

Calls of active or inactive are those of the source. The calls are words filed in the database; no cut-off is given here.

The test system of assay [1] is KS. Briefly: Cytotoxicity against human KS cells after 24 hrs by XTT assay. It is filed as functional, cell-based. The procedure, abridged:
(§1)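 KS cells (from HIV-1 patients, spontaneously immortalized) seeded at 5 × 10^3 cells/well and left to attach 24 h. Washed in HBSS-10 mM Hepes, serum-starved 12 h, then exposed at 37 °C for 24 h in fresh serum-free medium to a range of concentrations (DMSO vehicle). Washed, then cell number by XTT (OD 490 nm) and Coulter counter. At least three independent experiments in duplicate, mean ± SEM.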
A general note: Formazan colour is commonly taken as a measure of viable cells.

A short description of assay [2]: Induction of apoptosis in human KS cells assessed as DNA fragmentation at 10 uM […] by FACS relative to control. The assay is classed as functional. The procedure, abridged:
(§2)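 KS cells serum-starved 12 h and washed with HBSS-10 mM HEPES. Preincubated 1 h at 37 °C with compound (1 or 10 µM) in DMSO (final <0.1%), washed, then cultured 24 h in 1% FBS medium. Hypodiploid (sub-G1) fraction counted by FACS against control.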
On the technique in general: A flow cytometer gives signals particle by particle.

The test system of assay [3] is KS. Put plainly: Induction of apoptosis in human KS cells assessed as caspase 3 activity at 10 uM by DEVD-AFC fluorimetric assay. It is filed as functional, cell-based. The procedure, abridged:
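KS cells handled as in the treatment protocol (12 h starvation, 1 h 37 °C exposure at 10 µM in DMSO, 24 h further culture in 1% FBS). Lysates incubated with the caspase-3 substrate DEVD-AFC. Fluorescence read as fold over untreated. Three independent experiments in duplicate (n = 6), mean ± SEM.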

Assay [4] concerns KS. Put plainly: Cytotoxicity against human KS cells after 24 hrs by coulter counter. It is filed as functional, cell-based. The procedure, abridged: as §1
Assay [5] concerns KS. Put plainly: Cytotoxicity against human KS cells at >1 uM after 24 hrs. It is filed as functional, cell-based.
Assay [6] can be described thus: Induction of apoptosis in human KS cells assessed as DNA fragmentation at 1 uM […] by FACS relative to control. It is filed as functional. The procedure, abridged: as §2
Assay [7] relates to KS. Put plainly: Effect on human KS cell survival assessed as cell detachment at >1 uM by micrograph analysis. The assay is classed as functional, cell-based.

For `C[C@]12CC[C@H]3[C@@H](CC[C@H]4C[C@H]5O[C@@H]6O[C@H](CO)C[C@@H](O)[C@]6(O)O[C@@H]5C[C@@]43CO)[C@@]1(O)CC[C@@H]2C1=CC(=O)OC1`, the Activity entry is “Dose-dependent effect” in assay [1], 45% in assay [2] and “Dose-dependent effect” in assay [4]. Further, the result in assay [3] and in assay [5] was Active.

`C[C@@H]1C[C@@H](O)[C@]2(O)O[C@@H]3C[C@@]4(C=O)[C@@H](CC[C@@H]5[C@@H]4CC[C@]4(C)[C@@H](C6=CC(=O)OC6)CC[C@]54O)C[C@H]3O[C@@H]2O1` [CALACTIN]: the Activity result was “Dose-dependent effect” in assay [1], 45% in assay [2] and “Dose-dependent effect” in assay [4]. Further, the result in assay [3] and in assay [5] was Active.

Consider `C[C@]12[C@H](O)C[C@H]3[C@@H](CC[C@H]4C[C@H]5O[C@@H]6O[C@H](CO)C[C@@H](O)[C@]6(O)O[C@@H]5C[C@@]43CO)[C@@]1(O)CC[C@@H]2C1=CC(=O)OC1` [GHALAKINOSIDE], for which the Activity result in assay [1] was “Dose-dependent effect”; in assay [2], 45%; in assay [4], “Dose-dependent effect”. Besides, the outcome in assay [3] and in assay [5] was Active.

`C[C@@H]1C[C@@H](O[C@@H]2O[C@H](CO)[C@@H](O)[C@H](O)[C@H]2O)[C@]2(O)O[C@@H]3C[C@@]4(C=O)[C@@H](CC[C@@H]5[C@@H]4CC[C@]4(C)[C@@H](C6=CC(=O)OC6)CC[C@]54O)C[C@H]3O[C@@H]2O1`: the Activity result in assay [1] was “Dose-dependent effect”; in assay [2], 45%; in assay [6], 35%; in assay [4], “Dose-dependent effect”. Further, the result in assay [3], in assay [7] and in assay [5] was Active.

On to `C[C@@H]1C[C@@H](O)[C@]2(O)O[C@@H]3C[C@@]4(CO)[C@@H](CC[C@@H]5[C@@H]4C[C@@H](O)[C@]4(C)[C@@H](C6=CC(=O)OC6)CC[C@]54O)C[C@H]3O[C@@H]2O1`, for which the Activity result in assay [1] was “Dose-dependent effect”; in assay [2], 45%; in assay [4], “Dose-dependent effect”. The outcome in assay [3] and in assay [5] was Active.
